Experimental data pooled from the literature.
Lines come from different studies, so protocols differ.
Target: Dual specificity mitogen-activated protein kinase kinase 3 (MAP2K3, Homo sapiens, UniProt P46734)
One construct used (P46734 1-347): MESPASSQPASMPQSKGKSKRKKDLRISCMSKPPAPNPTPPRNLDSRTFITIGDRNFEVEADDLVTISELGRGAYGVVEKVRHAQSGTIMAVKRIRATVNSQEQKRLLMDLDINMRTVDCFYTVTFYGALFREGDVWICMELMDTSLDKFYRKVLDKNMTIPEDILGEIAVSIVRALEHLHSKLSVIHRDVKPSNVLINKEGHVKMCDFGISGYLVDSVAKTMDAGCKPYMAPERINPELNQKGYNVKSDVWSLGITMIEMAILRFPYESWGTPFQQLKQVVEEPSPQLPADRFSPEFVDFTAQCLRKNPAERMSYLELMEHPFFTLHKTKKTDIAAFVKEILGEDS

O=C(Nc1cnn(-c2csc(C(=O)NC3COC3)c2)c1)Nc1c(F)cccc1Cl
remaining activity (enzyme activity; inhibitor; 5 µM): 111%

Cc1ccc(C(=O)NCc2ccsc2)cc1C#Cc1cn(C(C)C)c2ncnc(N)c12
activity vs control (enzyme activity; inhibitor; 1 µM): 77%

C[C@@H]1CCN(c2nccc(-c3cnn4ncccc34)n2)C1
remaining binding (binding; 1 µM): 69%

CC(=O)C1=C(C)N(c2cccc(C(F)(F)F)c2)C(=O)N[C@@H]1c1ccc(C#N)nc1
remaining binding (cell-free assay; competition with immobilised ligand; 1 µM): 95.2%

CN1CC(Oc2cnc(C#N)cc2-c2ccn3nc(NC(=O)C4CC4)cc3c2)C1
inhibition (enzyme activity; inhibitor; 1 µM): -8%

Nc1ncnc2occ(-c3ccc(NC(=O)Nc4cc(C(F)(F)F)ccc4F)cc3)c12
remaining signal (cell-free assay; inhibitor; 20 µM): 11%

Cc1ccc(C(=O)Nc2ccc(CN3CCN(C)CC3)c(C(F)(F)F)c2)cc1C#Cc1cnc2cccnn12
remaining activity (enzyme activity; inhibitor; 23.5 nM): 94%

CC/C(=N\NC(=O)NCc1cccc(O)c1)c1ccc(O)c(C)c1O
inhibition (enzyme activity; inhibitor; 0.1 µM): -2.5%

Cc1c(NC(=O)c2cc(C(N)=O)nc3cc(F)ccc23)c(C(F)(F)F)nn1Cc1ccc(C(C)(C)C)cc1
remaining binding (cell-free assay; competition with immobilised ligand; 1 µM): 90%

Cc1sc(C(=O)NC2COC2)cc1-n1cc(NC(=O)Nc2c(F)cccc2Cl)cn1
remaining activity (enzyme activity; inhibitor; 10 µM): 88.8%
